Compound activity as filed in PubChem.
Pf gamet viab = kills late stage P. falciparum gametocytes. P. falciparum stage V gametocytes, ATP luminescence, 24 h. actives 0.065% (n = 150,000). AID 743093. inhibition, % at 10.9 µM;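 active = inhibition above the mean plus 3 SD of compounds within the control limits, set per campaign, cut at about 38% in these data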
MDM2 E3 inh = inhibitors of human Mdm2 E3 ubiquitin ligase. signal enhancement, % at 5 µM. actives 0.11% (n = 210,000). AID 1230. cell-based MDM2 ubiquitination luciferase reporter, 2 h; 0 = plate control, 100 = twice control, blank-subtracted;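 active = signal enhancement of 30% or more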;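 also: luminescence tracks abundance of the self-degrading MDM2-luciferase fusion protein; higher signal means inhibition of MDM2 E3 ligase activity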
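test system = mammalian cells stably expressing self-ubiquitinating, self-degrading MDM2 E3–luciferase fusion | quantity = 2000 cells/well | incubation = cell settling 4 h, compound treatment 2 h, both 37 °C | signal = luminescence with SteadyLite reagent, 15 min at room temperature | evaluation = % enhancement relative to plate controls after blank subtraction | benchmarks = plate controls and plate blanks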
zVAD death inh = blocks zVAD induced death of L929 cells | viability rescue, % at 10 µM | L929 zVAD necroptosis rescue, ATP luminescence, 24 h; with zVAD 60 µM | actives 0.38% (n = 220,000);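 active = activation, scaled between plate controls, above about 75%, limit read from the data; inactive = activation under that limit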
Rad51 HR inh = Rad51 (human) homologous recombination inhibition. Q06609. hRad51 DNA strand exchange, fluorescence dequenching. inhibition, % at 10 µM. actives 0.085% (n = 200,000). AID 1385;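 active = inhibition above 40% at the single screening dose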
Target sequence (Q06609 whole entry, looked up): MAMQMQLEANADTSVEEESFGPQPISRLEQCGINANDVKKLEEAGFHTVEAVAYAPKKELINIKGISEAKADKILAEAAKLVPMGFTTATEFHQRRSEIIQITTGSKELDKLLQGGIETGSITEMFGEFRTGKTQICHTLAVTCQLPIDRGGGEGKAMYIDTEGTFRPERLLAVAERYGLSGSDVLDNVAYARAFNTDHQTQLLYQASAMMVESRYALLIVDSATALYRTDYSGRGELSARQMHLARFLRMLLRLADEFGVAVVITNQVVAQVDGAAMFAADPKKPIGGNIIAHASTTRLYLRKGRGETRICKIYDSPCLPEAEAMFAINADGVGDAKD
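Material: Human Rad51 nucleoprotein filaments preassembled on unlabelled ssDNA | Also added: Labelled 47-mer dsDNA for strand exchange | Dosing: Single dose, 10 µM final compound | Schedule: 30-min compound preincubation and 15-min exchange, both room temperature | Technique: Fluorescence dequenching at 485/520 nm | Measure: Percent inhibition relative to plate controls and blanks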
TNF necrop inh = TNF-alpha cell death inhibition in Jurkat FADD-/- cells; Jurkat FADD-/- TNF necroptosis rescue, ATP luminescence, 24 h; 0 = TNF only, 100 = no-TNF cells; activation (protection from cell death), % at 10 µM; actives 0.068% (n = 220,000);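 active = activation, meaning protection from cell death, of at least 50% relative to plate controls; inactive = activation below 50%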;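 also: necroptosis triggered by 40 ng/mL TNF-alpha added together with compound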
zVAD death conf = confirmed blocker of zVAD induced death in L929 cells; shares compounds with zVAD death inh; actives 16% (n = 760); L929 zVAD-induced necroptosis rescue, ATP luminescence, 24 h; activation (protection from necroptosis), % at 10 µM;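 active = mean protection from necroptosis of at least 50% over duplicate tests; inactive = mean protection below 50%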
Hits are given with their value; - = inactive; . = no result shown. A selection: hits, their analogues and other compounds. The true share with any hit is near 0.58%.

SMILES	Pf gamet viab	MDM2 E3 inh	zVAD death inh	Rad51 HR inh	TNF necrop inh	others
C=C1[C@H]2CC[C@H]3[C@]4(C)C[C@H](O[C@@H]5OC(CO)[C@@H](OSOOO)[C@H](OS(=O)(=O)O)[C@H]5OC(=O)CC(C)C)C[C@@H](C(=O)O)[C@H]4CC[C@]3(C2)[C@H]1O (some centres not stated)	-	.	.	.	.
Cc1nn(Cc2ccccc2)c(C)c1C(=O)NCc1ccccc1F	-	-	-	44.2	-
CCN(CC)C(=O)c1ccc(NC(=O)Nc2ccccc2F)cc1	41.6	-	-	-	-
c1ccc(C2CC3CC4(CCCC4)N2O3)cc1 (configuration not stated)	.	-	-	-	94.0
O=c1[nH]c(N2CCN(Cc3ccc4c(c3)OCO4)CC2)nc2c1CCC2	.	-	-	83.8	-
Fc1ccccc1N1CCN(Cc2ccc3c(c2)OCO3)CC1	-	-	-	-	-
C[C@H]1C[C@@H](C)C(=O)[C@@H]([C@H](O)CC2CC(=O)NC(=O)C2)C1	.	-	77.2	-	-	zVAD death conf=79.8
CC1=CC(C)C(COC(N)=O)(COC(N)=O)C(C)C1 (configuration not stated)	.	-	-	47.9	-
COC(=O)C1=C(c2cccc(C#N)c2)C[C@@H]2CC[C@H]1N2C(=O)NCc1cccc2ccccc12	-	.	.	.	.
O=C1Nc2ccccc2/C1=C/c1cnc[nH]1	.	-	85.5	-	-	zVAD death conf=78.6
COC(=O)C1=C(c2ccc(OC(F)(F)F)cc2)C[C@@H]2CC[C@H]1N2C(=O)N1CCOCC1	-	.	.	.	.
CS(=O)(=O)c1ccc(C2=C(c3ccccc3)C(=O)OC2)cc1	.	.	.	-	.
CN1CC[C@@H](c2ccc(F)cc2)[C@H](COc2ccc3c(c2)OCO3)C1	.	.	.	-	.
COC(=O)C1=C(c2ccc(OC)c(OC)c2)C[C@@H]2CC[C@H]1N2C(=O)NCCCOC(C)C	-	.	.	.	.
CCN(CC)C(=O)c1ccc(NC(=O)CCCSc2ccccc2)cc1	-	-	-	-	-
CN(C)C(=S)SSC(=S)N(C)C	.	40.8	-	-	-
COC(=O)C1=C(c2ccc(F)cc2OCc2ccccc2)C[C@@H]2CC[C@H]1N2C(=O)NCc1ccc2c(c1)OCO2	-	.	.	.	.
CC[N+](C)(CC)CCCCOc1ccc2c(c1)C(=O)c1cc(OCCCC[N+](C)(CC)CC)ccc1-2	-	-	-	41.5	-
